Calls of active or inactive are those of the source. The rule behind the calls is not given here.
Experiments:
Type in all cases: functional, organism-based
Klebsiella pneumoniae [1] = assay: Reduction of OmpK36 expression in Klebsiella pneumoniae M expressing CTX-M3 at 4 times MIC concentration by SDS-PAGE analysis
Klebsiella pneumoniae [2] = assay: Reduction of OmpK36 expression in wild type Klebsiella pneumoniae M at 4 times MIC concentration by RT-PCR analysis
Method in brief: (§1)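 K. pneumoniae M strains, with or without CTX-M, were selected for 18 h at 37°C on Trypticase soy agar with ertapenem at four times the MIC. ompK35 (222-bp amplicon) and ompK36 (202-bp amplicon) transcripts were measured by real-time RT-PCR before and after selection; a 193-bp 16S rRNA amplicon was also amplified. Copy numbers were derived from the slopes of calibration curves made with serially diluted cDNA from in vitro RNA standards.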

Escherichia coli [3] = assay: Reduction of OmpC expression in Escherichia coli Wi expressing CTX-M3 at 4 times MIC concentration by RT-PCR analysis
Method in brief: (§2)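 Ertapenem-decreased-susceptibility mutants of E. coli Wi transformants were selected overnight (18 h, 37°C) on Trypticase soy agar containing ertapenem at fourfold the MIC. omp gene transcripts were quantified by real-time RT-PCR in isolates before and after selection. Calibration curves came from serially diluted cDNA of in vitro-obtained RNA standards for each gene, and copy numbers were compared using the curve slopes.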

Escherichia coli [4] = assay: Antibacterial activity against Escherichia coli Wi expressing CTX-M3
Klebsiella pneumoniae [5] = assay: Reduction of OmpK36 expression in Klebsiella pneumoniae M expressing CTX-M3 at 4 times MIC concentration by RT-PCR analysis; method in brief: as §1
Klebsiella pneumoniae [6] = assay: Reduction of OmpK35 expression in Klebsiella pneumoniae M expressing CTX-M15 at 4 times MIC concentration by RT-PCR analysis; method in brief: as §1
Escherichia coli [7] = assay: Reduction of OmpC expression in Escherichia coli Wi expressing CTX-M15 at 4 times MIC concentration by RT-PCR analysis; method in brief: as §2
Klebsiella pneumoniae [8] = assay: Reduction of OmpK35 expression in Klebsiella pneumoniae M expressing CTX-M3 at 4 times MIC concentration by RT-PCR analysis; method in brief: as §1
Escherichia coli [9] = assay: Reduction of OmpF expression in Escherichia coli Wi expressing CTX-M15 at 4 times MIC concentration by RT-PCR analysis; method in brief: as §2
Escherichia coli [10] = assay: Reduction of OmpC expression in Escherichia coli Wi expressing CTX-M3 at 4 times MIC concentration by SDS-PAGE analysis
Klebsiella pneumoniae [11] = assay: Antibacterial activity against Klebsiella pneumoniae M expressing CTX-M3
Klebsiella pneumoniae [12] = assay: Antibacterial activity against Klebsiella pneumoniae M expressing CTX-M15
Escherichia coli [13] = assay: Reduction of OmpC expression in Escherichia coli Wi expressing CTX-M9 at 4 times MIC concentration by RT-PCR analysis; method in brief: as §2
Klebsiella pneumoniae [14] = assay: Reduction of OmpK36 expression in Klebsiella pneumoniae M expressing CTX-M9 at 4 times MIC concentration by RT-PCR analysis; method in brief: as §1
Klebsiella pneumoniae [15] = assay: Reduction of OmpK36 expression in Klebsiella pneumoniae M expressing CTX-M15 at 4 times MIC concentration by RT-PCR analysis; method in brief: as §1
Escherichia coli [16] = assay: Reduction of OmpF expression in Escherichia coli Wi expressing CTX-M9 at 4 times MIC concentration by RT-PCR analysis; method in brief: as §2
Klebsiella pneumoniae [17] = assay: Reduction of OmpK36 expression in Klebsiella pneumoniae M expressing CTX-M2 at 4 times MIC concentration by SDS-PAGE analysis
Escherichia coli [18] = assay: Reduction of OmpC expression in Escherichia coli Wi expressing CTX-M15 at 4 times MIC concentration by SDS-PAGE analysis
Klebsiella pneumoniae [19] = assay: Reduction of OmpK36 expression in Klebsiella pneumoniae M expressing CTX-M15 at 4 times MIC concentration by SDS-PAGE analysis
Escherichia coli [20] = assay: Reduction of OmpF expression in Escherichia coli Wi expressing CTX-M3 at 4 times MIC concentration by RT-PCR analysis; method in brief: as §2
Escherichia coli [21] = assay: Antibacterial activity against Escherichia coli Wi expressing CTX-M2
Klebsiella pneumoniae [22] = assay: Antibacterial activity against Klebsiella pneumoniae M expressing CTX-M2
Escherichia coli [23] = assay: Antibacterial activity against Escherichia coli Wi expressing CTX-M15
Escherichia coli [24] = assay: Antibacterial activity against Escherichia coli Wi expressing CTX-M9
Klebsiella pneumoniae [25] = assay: Antibacterial activity against Klebsiella pneumoniae M expressing CTX-M9
Klebsiella pneumoniae [26] = assay: Reduction of OmpK35 expression in Klebsiella pneumoniae M expressing CTX-M2 at 4 times MIC concentration by RT-PCR analysis; method in brief: as §1
Klebsiella pneumoniae [27] = assay: Reduction of OmpK35 expression in Klebsiella pneumoniae M expressing CTX-M9 at 4 times MIC concentration by RT-PCR analysis; method in brief: as §1
Klebsiella pneumoniae [28] = assay: Reduction of OmpK36 expression in Klebsiella pneumoniae M expressing CTX-M9 at 4 times MIC concentration by SDS-PAGE analysis
Escherichia coli [29] = assay: Reduction of OmpC expression in Escherichia coli Wi expressing CTX-M9 at 4 times MIC concentration by SDS-PAGE analysis
Escherichia coli [30] = assay: Reduction of OmpF expression in Escherichia coli Wi expressing CTX-M2 at 4 times MIC concentration by RT-PCR analysis; method in brief: as §2
Escherichia coli [31] = assay: Reduction of OmpC expression in Escherichia coli Wi expressing CTX-M2 at 4 times MIC concentration by SDS-PAGE analysis
Klebsiella pneumoniae [32] = assay: Reduction of OmpK36 expression in Klebsiella pneumoniae M expressing CTX-M2 at 4 times MIC concentration by RT-PCR analysis; method in brief: as §1
Escherichia coli [33] = assay: Reduction of OmpC expression in Escherichia coli Wi expressing CTX-M2 at 4 times MIC concentration by RT-PCR analysis; method in brief: as §2
Klebsiella pneumoniae [34] = assay: Reduction of OmpK36 expression in wild type Klebsiella pneumoniae M at 4 times MIC concentration by SDS-PAGE analysis

Structure (SMILES): C[C@@H](O)[C@H]1C(=O)N2C(C(=O)O)=C(S[C@@H]3CN[C@H](C(=O)Nc4cccc(C(=O)O)c4)C3)[C@H](C)[C@H]12
- Activity (Klebsiella pneumoniae [1]): Active
- Activity (Klebsiella pneumoniae [2]): Active
- Activity (Escherichia coli [3]): Active
- Activity (Escherichia coli [4]): inactive
- Activity (Klebsiella pneumoniae [5]): Active
- Activity (Klebsiella pneumoniae [6]): Active
- Activity (Escherichia coli [7]): Active
- Activity (Klebsiella pneumoniae [8]): Active
- Activity (Escherichia coli [9]): Active
- Activity (Escherichia coli [10]): Active
- Activity (Klebsiella pneumoniae [11]): inactive
- Activity (Klebsiella pneumoniae [12]): inactive
- Activity (Escherichia coli [13]): Active
- Activity (Klebsiella pneumoniae [14]): Active
- Activity (Klebsiella pneumoniae [15]): Active
- Activity (Escherichia coli [16]): Active
- Activity (Klebsiella pneumoniae [17]): Active
- Activity (Escherichia coli [18]): Active
- Activity (Klebsiella pneumoniae [19]): Active
- Activity (Escherichia coli [20]): Active
- Activity (Escherichia coli [21]): inactive
- Activity (Klebsiella pneumoniae [22]): inactive
- Activity (Escherichia coli [23]): inactive
- Activity (Escherichia coli [24]): inactive
- Activity (Klebsiella pneumoniae [25]): inactive
- Activity (Klebsiella pneumoniae [26]): Active
- Activity (Klebsiella pneumoniae [27]): Active
- Activity (Klebsiella pneumoniae [28]): Active
- Activity (Escherichia coli [29]): Active
- Activity (Escherichia coli [30]): Active
- Activity (Escherichia coli [31]): Active
- Activity (Klebsiella pneumoniae [32]): Active
- Activity (Escherichia coli [33]): Active
- Activity (Klebsiella pneumoniae [34]): Active

Source: ChEMBL document CHEMBL1629627, “CTX-M expression and selection of ertapenem resistance in Klebsiella pneumoniae and Escherichia coli” (Antimicrob Agents Chemother, 2009)
